# Active and inactive are the calls of the source.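 How the source made its calls: active means mean half-maximal effective concentration under 30 µM; inactive means the rest.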
# Molecular target: Metabotropic glutamate receptor 3 (Rattus norvegicus) (UniProt P31422)
# Assay: inhibition of glutamate response at mGlu3 – thallium flux, HEK/GIRK cells, rat, dose response (AID 623885)
# Settings: HEK293 GIRK rat mGlu3, thallium flux fluorescence
# Procedure, shortened: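 Material: HEK-GIRK line expressing rat mGlu3 and M4 | Reagent: Thallium buffer ± agonist | Doses: 10-point concentration series, threefold dilution steps | Schedule: Dye loading 1 h room temperature, compounds ~2.5 min | Measured by: Thallium influx through GIRK, FluoZin-2 AM fluorescence | Evaluation: Fluorescence slope 5–15 s post addition, four-parameter fit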
# Sequence of Metabotropic glutamate receptor 3 (Rattus norvegicus) (P31422 whole entry, looked up): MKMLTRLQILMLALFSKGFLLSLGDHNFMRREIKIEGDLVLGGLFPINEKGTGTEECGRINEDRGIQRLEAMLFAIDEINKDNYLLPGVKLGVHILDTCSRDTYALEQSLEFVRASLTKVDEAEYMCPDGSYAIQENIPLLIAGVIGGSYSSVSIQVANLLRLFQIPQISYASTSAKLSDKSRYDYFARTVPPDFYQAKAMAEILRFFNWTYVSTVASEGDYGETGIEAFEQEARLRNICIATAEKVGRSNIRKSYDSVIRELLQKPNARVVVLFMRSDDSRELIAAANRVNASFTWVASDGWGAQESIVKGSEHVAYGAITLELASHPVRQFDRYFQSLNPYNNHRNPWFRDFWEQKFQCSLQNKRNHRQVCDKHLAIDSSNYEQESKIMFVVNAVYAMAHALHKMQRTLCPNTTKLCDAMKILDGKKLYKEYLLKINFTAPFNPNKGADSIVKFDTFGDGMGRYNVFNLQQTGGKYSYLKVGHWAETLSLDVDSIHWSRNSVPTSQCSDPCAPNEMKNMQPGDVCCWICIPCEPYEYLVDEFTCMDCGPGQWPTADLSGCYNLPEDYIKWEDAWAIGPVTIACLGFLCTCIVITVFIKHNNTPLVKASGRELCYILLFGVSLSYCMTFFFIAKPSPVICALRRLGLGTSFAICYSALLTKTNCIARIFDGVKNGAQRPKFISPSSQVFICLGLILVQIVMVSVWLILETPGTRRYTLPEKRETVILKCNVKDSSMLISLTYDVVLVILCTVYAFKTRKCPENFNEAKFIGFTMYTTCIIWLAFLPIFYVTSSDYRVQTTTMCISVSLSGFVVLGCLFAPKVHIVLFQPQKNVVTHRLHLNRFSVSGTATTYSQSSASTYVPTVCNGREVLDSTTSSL
row,SMILES,IC50 [nM]
1,COc1ccc(C#Cc2ccc(C(=O)N3CCC[C@@H](CO)C3)cc2)cc1,1480

# Same assay, conditions: HEK293 GIRK rat mGlu3, thallium flux fluorescence; at 30 µM (top of the series)
row,SMILES,percent of glutamate max response
1,COc1ccc(C#Cc2ccc(C(=O)N[C@H]3CCCCNC3=O)cc2)cc1,inactive
2,CC(C)CC#Cc1ccc(C(=O)N2CCC(O)CC2)cc1,inactive
3,COc1ccc(C#Cc2ccc(C(=O)N3CCN(c4ccccc4)CC3)cc2)cc1,inactive
4,COc1ccc(C#Cc2ccc(C(=O)N3CCC(C(C)=O)(c4ccccc4)CC3)cc2)cc1,inactive
5,N#Cc1ccc(C#Cc2ccc(C(=O)N3CCC(O)CC3)cc2)cc1,17.5
6,COc1ccc(C#Cc2ccc(C(=O)N3CCC[C@@H](C(=O)O)C3)cc2)cc1,19.5
7,COc1ccc(C#Cc2ccc(C(=O)N3CCCCC3CO)cc2)cc1 (stereo not given),55.9
8,COc1ccc(C#Cc2ccc(C(=O)N3CCC[C@@H](CO)C3)cc2)cc1,-0.47
9,O=C(c1ccc(C#CC2=CCCCC2)cc1)N1CCC(O)CC1,46.1
